The results in this text go back to ChEMBL document CHEMBL1122132, “Synthesis, 470-MHz 1H NMR spectra, and activity of delactonized derivatives of the anticancer drug etoposide” (1982).

Common to all, as to type: functional
The subject of assay [1] is Mus musculus. As to the kind of experiment: Percent increase in life span of mouse leukemia L1210 system at a dose of 60 mg/kg.
In assay [2] the test system is L1210. As to the kind of experiment: In vitro cytotoxic activity tested in mouse leukemia L1210 cells at a dose of 0.5 ug/mL. To be noted: read-out: Survival. Put shortly: (§1)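 Continuous mouse L1210 leukemia cell line exposed to 0.5, 5.0 or 50.0 μg/mL in a soft agar clonogenic assay. Colony survival is expressed as % of untreated control, with control set at 100.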

The subject of assay [3] is L1210. Kind of assay: In vitro cytotoxic activity tested in mouse leukemia L1210 cells at a dose of 50.0 ug/mL. To be noted: read-out: Survival. Put shortly:
as §1

The subject of assay [4] is Mus musculus. Kind of assay: Percent increase in life span of mouse leukemia L1210 system at a dose of 30 mg/kg.
In assay [5] the test system is L1210. As to the kind of experiment: In vitro cytotoxic activity tested in mouse leukemia L1210 cells at a dose of 5.0 ug/mL. The conditions noted are these: read-out: Survival. Put shortly:
as §1

Assay [6] has as its system Mus musculus. As to the kind of experiment: Percent increase in life span of mouse leukemia L1210 system at a dose of 45 mg/kg.

In the case of `COc1cc([C@@H]2c3cc4c(cc3[C@@H](O[C@@H]3O[C@@H]5CO[C@@H](C)O[C@H]5[C@H](O)[C@H]3O)[C@H]3COC(=O)[C@H]23)OCO4)cc(OC)c1O` [ETOPOSIDE], the ILS (in general, the gain in survival time of treated over control animals, in per cent) at 60 mg/kg in the assay on Mus musculus [1] came to 103%. In addition, the viability at 0.5 µg/mL with L1210 [2] was 0%. Besides, in the assay with L1210 [3], the viability at 50 µg/mL stood at 0%. The same compound registered an ILS at 30 mg/kg with Mus musculus [4] of 110%. For the same compound, the viability at 5 µg/mL in the assay on L1210 [5] was determined as 1%.

In the assay on Mus musculus [1], `COc1cc([C@@H]2c3cc4c(cc3[C@@H](O[C@@H]3O[C@@H]5CO[C@@H](C)O[C@H]5[C@H](O)[C@H]3O)[C@@H](CO)[C@@H]2CO)OCO4)cc(OC)c1O` registered an ILS at 60 mg/kg of 5%. Also, the viability at 50 µg/mL in the assay on L1210 [3] was determined as 43%. In the assay on Mus musculus [4], this compound yielded an ILS at 30 mg/kg of 0%. The viability at 5 µg/mL with L1210 [5] was determined as 221%. The same compound returned an ILS at 45 mg/kg in the assay with Mus musculus [6] of 0%.

Regarding `COc1cc([C@@H]2c3cc4c(cc3[C@@H](O[C@@H]3O[C@@H]5CO[C@@H](C)O[C@H]5[C@H](O)[C@H]3O)[C@H]3COC[C@H]23)OCO4)cc(OC)c1O`, the ILS at 60 mg/kg with Mus musculus [1] was 30%. Also, in the assay with L1210 [2], the viability at 0.5 µg/mL was 165%. In addition, the viability at 50 µg/mL with L1210 [3] worked out at 0%. In the assay with Mus musculus [4], the ILS at 30 mg/kg was 10%. Besides, the viability at 5 µg/mL in the assay with L1210 [5] came out at 0%. Also, the ILS at 45 mg/kg with Mus musculus [6] was 25%.
